# CAL PDZ FP-1 – untagged CAL PDZ binding inhibitors, primary screen, biochemical, fluorescence polarization, HTS; actives 0.92% (n = 300,000); inhibition, % at 24.9 µM; purified CAL PDZ, TMR-peptide fluorescence polarization, 1 h;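 active means mean inhibition of at least 30% with at least half of replicates also reaching 30%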
# DENV2 CPE – inhibitors of DENV2 cytopathic effect, primary screen, cell-based, plate reader, single concentration | DENV2-infected cells, cytopathic effect rescue | AID 651640, 2012 | actives 1.7% (n = 350,000) | CPE inhibition, % at 9.99 µM; in the data active means CPE inhibition above about 20%, passing the limit was not always enough; tested in BHK-21 cells
# SIRT5 inh – SIRT5 desuccinylase inhibitors, primary screen, biochemical, fluorescence imaging, single point, set 5 | AID 652115, 2013 | Purified SirT5, succinyl-peptide AMC, trypsin-coupled fluorescence | NAD-dependent protein deacylase sirtuin-5, mitochondrial (Homo sapiens), Q9NXA8 | actives 1.1% (n = 330,000) | inhibition, % at 15 µM; in the data active means inhibition above about 15%
# Target sequence (Q9NXA8 whole entry, looked up): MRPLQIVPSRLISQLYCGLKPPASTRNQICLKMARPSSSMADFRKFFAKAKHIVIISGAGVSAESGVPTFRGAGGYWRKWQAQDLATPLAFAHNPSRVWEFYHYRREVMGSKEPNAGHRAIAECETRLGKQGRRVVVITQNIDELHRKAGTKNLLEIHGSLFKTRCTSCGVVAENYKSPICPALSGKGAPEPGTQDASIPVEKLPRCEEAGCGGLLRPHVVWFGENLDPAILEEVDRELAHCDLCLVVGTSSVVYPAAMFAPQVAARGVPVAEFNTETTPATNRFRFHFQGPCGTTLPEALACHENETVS
# S100A4 MyoIIA – inhibitors of S100A4-myosin IIA peptide binding, primary screen, biochemical, fluorescence polarization, TAMRA-MyoIIA peptide; Protein S100-A4 (Homo sapiens), P26447; inhibition, % at 10.7 µM; actives 0.14% (n = 360,000); AID 652163, 2013;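 active means mean inhibition of at least 70% across replicates, with every replicate also reaching that level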
# Target sequence (P26447 whole entry, looked up): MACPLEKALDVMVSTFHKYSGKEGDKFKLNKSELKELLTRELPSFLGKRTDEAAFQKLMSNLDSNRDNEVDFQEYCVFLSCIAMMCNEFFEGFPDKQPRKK
#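 Material: human S100A4 monomer with TAMRA-labelled myosin IIA peptide; buffer or medium: HEPES pH 7.2 with CaCl2, KCl, NaCl, DTT, Triton; compound dosing: one concentration per compound; schedule: 5 min incubation before reading; benchmarks: neutral control DMSO, positive control TFP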
# ERAP1 HTS inh – human ERAP1 aminopeptidase inhibitors, primary screen, biochemical, single point, plate reader | Endoplasmic reticulum aminopeptidase 1 (Homo sapiens), Q9NZ08 | recombinant ERAP1, Leu-AMC fluorescence, 60 min | inhibition, % at 10.7 µM | actives 0.15% (n = 340,000);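 active means mean replicate inhibition of at least 30%, or all replicates individually reaching that 30% level; inactive means mean below 30% and not every replicate reaching it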
# CAL PDZ FP-2 – CAL PDZ peptide-binding inhibitors, primary screen, biochemical, fluorescence polarization, Cer-tagged CAL PDZ, HTS | Golgi-associated PDZ and coiled-coil motif-containing protein (Homo sapiens), Q9HD26 | purified CAL PDZ, TMR-peptide fluorescence polarization, 1 h | inhibition, % at 20 µM | actives 0.02% (n = 330,000);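 active means highest replicate inhibition of at least 40%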
#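 Material: tagged CAL PDZ protein CerCALP, purified; buffer or medium: sodium phosphate/NaCl buffer pH 7.4 with TCEP, IgG, Thesit; also added: fluorescent TMR peptide probe; schedule: 1 h incubation at room temperature before polarization reading; technique: fluorescence polarization from S- and P-plane intensities, G-factor corrected; control set: unlabelled peptide and DMSO controls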
# A number is an active result; - = inactive; ? = inconclusive; . = no result shown. An excerpt weighted towards active compounds, which were near 2.9% of everything screened.
SMILES,CAL PDZ FP-1,DENV2 CPE,SIRT5 inh,S100A4 MyoIIA,ERAP1 HTS inh,CAL PDZ FP-2
Cc1ccccc1N(CC(=O)NCCc1ccccc1)C(=O)CCC(=O)Nc1ccccn1,-,-,-,-,-,-
CCOC(=O)N1CCN(C(=O)c2cc(COc3ccc4ncccc4c3)on2)CC1,-,-,20,-,-,-
Cc1ccc(COC(=O)c2nn(C)c(=O)c3ccccc23)cc1,-,-,-,-,.,-
NNC(=O)c1ccccc1-n1cccc1,-,-,21.8,-,-,-
O=C(O)c1ccc(N=NN2CCCCCC2)cc1,-,112,-,-,-,-
O=C(C[C@H]1CC[C@@H]2[C@H](COC[C@H](O)CN2S(=O)(=O)c2ccccc2)O1)NCCN1CCCC1,.,28,-,-,-,.
O=S(=O)(c1cccc(Br)c1)N1CCN(C(=S)NCC2CCCO2)CC1 (stereo unspecified),-,68,-,-,-,-
Cn1ccc2c(-c3cccc(C=O)c3)cc3c(c21)C1CCC3O1 (stereo unspecified),.,50,-,-,-,.
Cc1c(Cl)cccc1NC(=O)Cc1cccs1,-,-,57,-,-,-
COC(=O)C[C@@H]1CC[C@H]2[C@H](COc3ccc(NS(=O)(=O)c4ccccc4Cl)cc3C(=O)N2C)O1,.,-,-,-,-,.
N#C[C@H]1[C@H](c2ccc(-c3ccccc3F)cc2)[C@@H](CO)N1C(=O)C1CC1,.,30,.,-,-,.
CCCc1cc(=O)oc2c(CN3CCN(C)CC3)c(O)ccc12,-,?,-,-,34.5,-
COc1ccc2ccccc2c1C1CC(=O)N2CN(C3CCCCC3)CSC2=C1C#N (stereo unspecified),.,-,16.9,-,-,-
O=C(c1ccccc1)N1C[C@@H]2[C@H](c3ccccc31)[C@H](CO)N2C(=O)c1cccc(F)c1,.,25.8,-,-,-,.
CCCC(=O)Nc1ccc2c(c1)C(=O)N(C)C[C@@H](OC)[C@@H](C)CN(Cc1ccc(-c3ccccn3)cc1)[C@@H](C)CO2,.,-,.,-,-,.
CCOc1ccc(Br)cc1S(=O)(=O)Nc1cccc(S(=O)(=O)Nc2ccccc2C(=O)O)c1,-,-,-,-,-,-
O=c1[nH][nH]c2c(N=Cc3ccccc3O)ccc(F)c12,-,.,29,-,-,-
O=C(NC1CCC1)[C@H]1[C@H](CO)[C@H]2Cn3c(ccc(-c4ccccc4)c3=O)[C@H]2N1CCc1ccccc1,.,-,-,-,-,.
C[C@@H]1CN([C@@H](C)CO)C(=O)c2cc(NS(=O)(=O)c3cccs3)ccc2O[C@H]1CN(C)S(=O)(=O)c1ccc(F)cc1,.,-,-,-,-,.
COc1ccc(OCCC(=O)OCC(=O)NCc2ccc(F)cc2)cc1,46.5,-,-,-,-,-
O=C(O)CSCC(=O)Nc1ccc(Br)c(C(F)(F)F)c1,.,-,82,-,.,-
COc1cc(CCCN2CCNC[C@@H]2c2ccccc2)cc(OC)c1OC,-,70,.,-,.,-
CCN1C(=O)[C@H]2[C@@H](c3ccc(-c4cccc(Cl)c4)c(OC)c3)N[C@@](CC(C)C)(C(=O)OC)[C@H]2C1=O,-,-,25,-,-,-
CCC(Sc1nc2ncnc(N)c2[nH]1)C(=O)O (stereo unspecified),-,-,17,-,-,-
CN1C(=O)c2cc(NC(=O)c3ccccc3)ccc2OC[C@@H]2O[C@H](CC(=O)O)CC[C@@H]21,.,-,-,-,-,.
COc1ccc(CN(C)C[C@H]2Oc3c(NS(=O)(=O)c4ccc(OC)cc4)cccc3C(=O)N([C@@H](C)CO)C[C@@H]2C)cc1,.,-,-,-,-,.

# Compound activity: PubChem BioAssay, Broad Institute
